≈ marks a conversion by molar mass, not a printed value. Bounds are passed on as bounds.

Assay [1] has as its system Lichtheimia corymbifera. In words: In vitro inhibition of Absidia corymbifera 272 growth for 24 hours. To be noted: Lichtheimia corymbifera, 24 h; read-out: MIC. In kind it is functional. In short, it runs like this: (§1)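 Filamentous isolates tested by microdilution per NCCLS M27-A in RPMI 1640 plus L-glutamine, buffered with 0.165 M MOPS to pH 7.0. Final inoculum 5 × 10^3 cfu/mL. Compounds in DMSO (final ≤2%), 2-fold series over 1000–0.24 µmol/L. Plates held at 35 °C and read visually after 24 and 48 h. MIC taken as 80% inhibition of control growth; determined twice in duplicate.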

Assay [2] has as its system Lichtheimia corymbifera. In words: In vitro inhibition of Absidia corymbifera 272 growth for 48 hours. In kind it is functional. To be noted: Lichtheimia corymbifera, 48 h; read-out: MIC. In short, it runs like this:
as §1

Assay [3] deals with Pichia kudriavzevii. Nature of the assay: Inhibition of Candida krusei ATCC 6258 growth for 24 hours in vitro. Type of assay: functional. To be noted: Pichia kudriavzevii, ATCC 6258, 24 h; read-out: MIC. The method in brief:
(§2)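 NCCLS M27-A broth microdilution in RPMI 1640 with L-glutamine and 0.165 M MOPS, pH 7.0. Isolates kept on Sabouraud dextrose agar. Inoculum 5 × 10^3 cfu/mL final. Compounds were diluted in DMSO (≤2% final) and tested in 2-fold dilutions of 1000–0.24 µmol/L. Incubation at 35 °C, OD540 read at 24 and 48 h. MIC = 80% growth inhibition versus control; assays run twice in duplicate.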

Assay [4] has as its system Pichia kudriavzevii. Nature of the assay: Inhibition of Candida krusei ATCC 6258 growth for 48 hours in vitro. As to conditions: Pichia kudriavzevii, ATCC 6258, 48 h; read-out: MIC. Type of assay: functional. The method in brief: as §2
The subject of assay [5] is Pichia kudriavzevii. Nature of the assay: Inhibition of Candida krusei E28 growth for 24 hours in vitro. To be noted: Pichia kudriavzevii, 24 h; read-out: MIC. Type of assay: functional. In short, it runs like this:
as §2

Assay [6] concerns Pichia kudriavzevii. Nature of the assay: Inhibition of Candida krusei E28 growth for 48 hours in vitro. Type of assay: functional. As to conditions: Pichia kudriavzevii, 48 h; read-out: MIC. In short, it runs like this:
as §2

Assay [7] deals with Aspergillus fumigatus. Nature of the assay: Inhibition of Aspergillus fumigatus 231 growth for 48 hours in vitro. Type of assay: functional. As to conditions: Aspergillus fumigatus, 48 h; read-out: MIC. In short, it runs like this: as §1
Assay [8] relates to Clavispora lusitaniae. Nature of the assay: Inhibition of Candida lusitaniae 2446/I growth for 24 hours in vitro. Type of assay: functional. To be noted: Clavispora lusitaniae, 24 h; read-out: MIC. In short, it runs like this:
as §2

Assay [9] relates to Clavispora lusitaniae. Nature of the assay: Inhibition of Candida lusitaniae 2446/I growth for 48 hours in vitro. In kind it is functional. To be noted: Clavispora lusitaniae, 48 h; read-out: MIC. In short, it runs like this:
as §2

The subject of assay [10] is Candida parapsilosis. In words: Inhibition of Candida parapsilosis ATCC 22019 growth for 24 hours in vitro. To be noted: Lodderomyces parapsilosis, ATCC 22019, 24 h; read-out: MIC. In kind it is functional. In short, it runs like this: as §2
The test system of assay [11] is Candida parapsilosis. Nature of the assay: Inhibition of Candida parapsilosis ATCC 22019 growth for 48 hours in vitro. Type of assay: functional. As to conditions: Lodderomyces parapsilosis, ATCC 22019, 48 h; read-out: MIC. The method in brief: as §2
Assay [12] concerns Candida albicans. In words: Inhibition of Candida albicans ATCC 44859 growth for 24 hours in vitro. Type of assay: functional. As to conditions: Candida albicans, ATCC 44859, 24 h; read-out: MIC. In short, it runs like this: as §2
Assay [13] deals with Candida albicans. In words: Inhibition of Candida albicans ATCC 44859 growth for 48 hours in vitro. Type of assay: functional. As to conditions: Candida albicans, ATCC 44859, 48 h; read-out: MIC. The method in brief:
as §2

Assay [14] has as its system Candida albicans. In words: Inhibition of Candida albicans ATCC 90028 for 24 hours in vitro. Type of assay: functional. As to conditions: Candida albicans, ATCC 90028, 24 h; read-out: MIC. In short, it runs like this: as §2
In assay [15] the test system is Candida albicans. In words: Inhibition of Candida albicans ATCC 90028 for 48 hours in vitro. Type of assay: functional. As to conditions: Candida albicans, ATCC 90028, 48 h; read-out: MIC. The method in brief: as §2
The subject of assay [16] is Nakaseomyces glabratus. In words: Inhibition of Candida glabrata 20/I growth for 24 hours in vitro. Type of assay: functional. To be noted: Nakaseomyces glabratus, 24 h; read-out: MIC. In short, it runs like this:
as §2

Assay [17] relates to Nakaseomyces glabratus. Nature of the assay: Inhibition of Candida glabrata 20/I growth for 48 hours in vitro. Type of assay: functional. To be noted: Nakaseomyces glabratus, 48 h; read-out: MIC. The method in brief:
as §2

Assay [18] has as its system Candida tropicalis. Nature of the assay: Inhibition of Candida tropicalis 156 growth for 24 hours in vitro. Type of assay: functional. To be noted: Candida tropicalis, 24 h; read-out: MIC. The method in brief:
as §2

Assay [19] concerns Trichosporon beigelii. Nature of the assay: Inhibition of Trichosporon beigelli 1188 for 24 hours in vitro. To be noted: Trichosporon beigelii, 24 h; read-out: MIC. In kind it is functional. The method in brief:
(§3)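 Microdilution following NCCLS M27-A. Medium: RPMI 1640 with L-glutamine, 0.165 M MOPS, pH 7.0. Final inoculum 5 × 10^3 cfu/mL. Compounds dissolved in DMSO, final ≤2%, serially halved from 1000 to 0.24 µmol/L. Incubated at 35 °C and read at 24 and 48 h. MIC defined as 80% inhibition of control growth; run twice in duplicate.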

For assay [20], the system named is Trichosporon beigelii. In words: Inhibition of Trichosporon beigelli 1188 for 48 hours in vitro. In kind it is functional. To be noted: Trichosporon beigelii, 48 h; read-out: MIC. The method in brief: as §3
The nature of assay [21]: Inhibition of Trichophyton mentagrophytes 445 growth for 72 hours in vitro. In kind it is functional, Arthroderma benhamiae. As to conditions: Trichophyton benhamiae, 72 h; read-out: MIC. In short, it runs like this: (§4)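 Dermatophyte grown in MOPS-buffered (0.165 M, pH 7.0) RPMI 1640 containing L-glutamine, in an M27-A microdilution format. Inoculum 5 × 10^3 cfu/mL final. Compounds from DMSO stocks (≤2% final), 2-fold dilutions 1000–0.24 µmol/L. Incubated at 35 °C, growth judged visually at 72 and 120 h. MIC endpoint is 80% inhibition relative to control; measured twice in duplicate.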

Assay [22] can be described thus: Inhibition of Trichophyton mentagrophytes 445 growth for 120 hours in vitro. In kind it is functional, Arthroderma benhamiae. As to conditions: Trichophyton benhamiae, 120 h; read-out: MIC. In short, it runs like this: as §4
Assay [23] has as its system Aspergillus fumigatus. Nature of the assay: Inhibition of Aspergillus fumigatus 231 growth for 24 hours in vitro. Type of assay: functional. As to conditions: Aspergillus fumigatus, 24 h; read-out: MIC. In short, it runs like this:
as §1

For assay [24], the system named is Candida tropicalis. In words: Inhibition of Candida tropicalis 156 growth for 48 hours in vitro. To be noted: Candida tropicalis, 48 h; read-out: MIC. In kind it is functional. In short, it runs like this: as §2

Take `O=C1OC(CO)C=C1c1ccc(Cl)c(Cl)c1` (stereo not drawn): the MIC worked out at 125 µM (≈ 32.4 µg/mL) with Lichtheimia corymbifera [1]; 125 µM (≈ 32.4 µg/mL) with Lichtheimia corymbifera [2]; 250 µM (≈ 64.8 µg/mL) with Pichia kudriavzevii [3]; 250 µM (≈ 64.8 µg/mL) in the assay with Pichia kudriavzevii [4]; 125 µM (≈ 32.4 µg/mL) with Pichia kudriavzevii [5]; 250 µM (≈ 64.8 µg/mL) in the assay on Pichia kudriavzevii [6]. The MIC with Aspergillus fumigatus [7] came to 250 µM (≈ 64.8 µg/mL); in the assay with Clavispora lusitaniae [8], 125 µM (≈ 32.4 µg/mL); in the assay on Clavispora lusitaniae [9], 250 µM (≈ 64.8 µg/mL); with Candida parapsilosis [10], 250 µM (≈ 64.8 µg/mL); in the assay with Candida parapsilosis [11], 500 µM (≈ 130 µg/mL); in the assay with Candida albicans [12], 62.5 µM (≈ 16.2 µg/mL). Besides, the MIC in the assay with Candida albicans [13] came out at 250 µM (≈ 64.8 µg/mL); with Candida albicans [14] it was 250 µM (≈ 64.8 µg/mL); in the assay on Candida albicans [15] it was 500 µM (≈ 130 µg/mL); with Nakaseomyces glabratus [16], 62.5 µM (≈ 16.2 µg/mL); in the assay on Nakaseomyces glabratus [17], 62.5 µM (≈ 16.2 µg/mL); in the assay with Candida tropicalis [18], 250 µM (≈ 64.8 µg/mL). Further, the MIC with Trichosporon beigelii [19] is 500 µM (≈ 130 µg/mL); with Trichosporon beigelii [20], over 1000 µM; in [21] it was 15.6 µM (≈ 4.05 µg/mL); in assay [22], 15.6 µM (≈ 4.05 µg/mL); in the assay on Aspergillus fumigatus [23] it was 62.5 µM (≈ 16.2 µg/mL); with Candida tropicalis [24], 500 µM (≈ 130 µg/mL).
For `O=C1OC(COC(=O)c2ccc(Cl)cc2)C=C1c1cccc(Cl)c1` (stereo not drawn), the MIC in the assay with Lichtheimia corymbifera [1] worked out at 3.91 µM (≈ 1.42 µg/mL); in the assay with Lichtheimia corymbifera [2], 15.6 µM (≈ 5.68 µg/mL); in the assay with Pichia kudriavzevii [3], 7.81 µM (≈ 2.84 µg/mL); in the assay on Pichia kudriavzevii [4] it was 15.6 µM (≈ 5.68 µg/mL); in the assay with Pichia kudriavzevii [5] it was 15.6 µM (≈ 5.68 µg/mL); in the assay on Pichia kudriavzevii [6] it was 15.6 µM (≈ 5.68 µg/mL). For the same compound, the MIC with Aspergillus fumigatus [7] came out at 3.91 µM (≈ 1.42 µg/mL); with Clavispora lusitaniae [8] it was 7.81 µM (≈ 2.84 µg/mL); in the assay on Clavispora lusitaniae [9], 15.6 µM (≈ 5.68 µg/mL); with Candida parapsilosis [10], 7.81 µM (≈ 2.84 µg/mL); in the assay with Candida parapsilosis [11], 31.2 µM (≈ 11.3 µg/mL); with Candida albicans [12], 1.95 µM (≈ 0.708 µg/mL). In addition, the MIC in the assay on Candida albicans [13] worked out at 3.91 µM (≈ 1.42 µg/mL); in the assay with Candida albicans [14], 7.81 µM (≈ 2.84 µg/mL); with Candida albicans [15] it was 7.81 µM (≈ 2.84 µg/mL); with Nakaseomyces glabratus [16], 1.95 µM (≈ 0.708 µg/mL); with Nakaseomyces glabratus [17], 1.95 µM (≈ 0.708 µg/mL); in the assay with Candida tropicalis [18], 15.6 µM (≈ 5.68 µg/mL). Moreover, the MIC in the assay with Trichosporon beigelii [19] worked out at 7.81 µM (≈ 2.84 µg/mL); in the assay with Trichosporon beigelii [20], 15.6 µM (≈ 5.68 µg/mL); in assay [21], 1.95 µM (≈ 0.708 µg/mL); in [22] it was 3.91 µM (≈ 1.42 µg/mL); in the assay with Aspergillus fumigatus [23], 1.95 µM (≈ 0.708 µg/mL); in the assay on Candida tropicalis [24] it was 31.2 µM (≈ 11.3 µg/mL).

The MIC is the smallest concentration in the dilution series that meets the test's criterion for growth inhibition.

Source of the values: ChEMBL document CHEMBL1134691, “3-Phenyl-5-acyloxymethyl-2H,5H-furan-2-ones: synthesis and biological activity of a novel group of potential antifungal drugs” (2001).
